Source: ChEMBL document CHEMBL1149790, “Synthesis of some novel thiourea derivatives obtained from 5-[(4-aminophenoxy)methyl]-4-alkyl/aryl-2,4-dihydro-3H-1,2,4-triazole-3-thiones and evaluation as antiviral/anti-HIV and anti-tuberculosis agents” (Eur J Med Chem, 2008)
Values after ≈ are worked out from the molar mass of the structure shown. Active and inactive are the calls of the source. The calls are words filed in the database; no cut-off is given here.

Columns and labels:
[1] = test system: Human immunodeficiency virus 1; assay: Antiviral activity against HIV1 3B in human MT4 cells assessed as protection against virus-induced cytopathogenicity by MTT assay; assay type: functional, organism-based; design: Activity: concentration or dose not given beside the values; details: for IC50: Human immunodeficiency virus 1, 3B, MT4
How it was run: (§1)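 MT-4 cells at 6 × 10⁵ cells/ml infected with HIV-1 IIIB or HIV-2 ROD at 100–300 CCID50; compounds in serial five-fold dilutions, triplicate mock- and virus-infected wells. MTT viability read at 540 and 690 nm after 5 days, median OD of three wells; EC50 = 50% protection from viral cytopathic effect.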

[2] = test system: Human immunodeficiency virus 2; assay: Antiviral activity against HIV2 ROD in human MT4 cells assessed as protection against virus-induced cytopathogenicity by MTT assay; assay type: functional, organism-based; design: Activity: concentration or dose not given beside the values; details: for IC50: Human immunodeficiency virus 2, ROD, MT4; how it was run: as §1
[3] = Cytotoxicity against human MT4 cells by MTT assay; assay type: cell-based
How it was run: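 Mock-infected MT-4 cells (6 × 10⁵ cells/ml) with serial five-fold compound dilutions in triplicate; MTT reduction read at 540 and 690 nm after 5 days, median OD of three wells; CC50 = concentration reducing OD540 of mock-infected control by 50%.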

[4] = Cytotoxicity against human HeLa cells; assay type: cell-based
How it was run: (§2)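 Uninfected cell cultures exposed to test compounds alongside antiviral assays; minimum cytotoxic concentration (MCC) = concentration causing a microscopically detectable alteration of cell morphology.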

[5] = test system: Vesicular stomatitis virus; assay: Antiviral activity against vesicular stomatitis virus in human HeLa cells assessed as inhibition of virus-induced cytopathogenicity; assay type: functional
How it was run: (§3)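 Confluent cell monolayers (E6SM, HEL, HeLa or Vero, per line) inoculated with 100 CCID50 virus; 1 h adsorption, residual virus removed, then incubated with compound at 400, 200, 100 … µg/ml. Cytopathicity scored once complete in untreated virus controls; MIC = concentration inhibiting virus-induced cytopathicity.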

[6] = test system: Coxsackievirus B4; assay: Antiviral activity against Coxsackie virus B4 in human HeLa cells assessed as inhibition of virus-induced cytopathogenicity; assay type: functional; details: Enterovirus B; how it was run: as §3
[7] = test system: Respiratory syncytial virus; assay: Antiviral activity against respiratory syncytial virus in human HeLa cells assessed as inhibition of virus-induced cytopathogenicity; assay type: functional; how it was run: as §3
[8] = Cytotoxicity against human E6SM cells; assay type: cell-based; details: E6SM cells; how it was run: as §2
[9] = Cytotoxicity against human HEL cells assessed as alteration of cell morphology; assay type: cell-based; how it was run: as §2
[10] = test system: Human alphaherpesvirus 1; assay: Antiviral activity against HSV1 KOS in human E6SM cells assessed as reduction of virus-induced cytopathogenicity; assay type: functional; details: Human alphaherpesvirus 1, KOS; how it was run: as §3
[11] = test system: Human alphaherpesvirus 1; assay: Antiviral activity against HSV1 KOS in human HEL cells assessed as reduction of virus-induced cytopathogenicity; assay type: functional; details: Human alphaherpesvirus 1, KOS; how it was run: as §3
[12] = test system: Human alphaherpesvirus 2; assay: Antiviral activity against HSV2 G in human E6SM cells assessed as reduction of virus-induced cytopathogenicity; assay type: functional; details: Human alphaherpesvirus 2, G; how it was run: as §3
[13] = test system: Human alphaherpesvirus 2; assay: Antiviral activity against HSV2 G in human HEL cells assessed as reduction of virus-induced cytopathogenicity; assay type: functional; details: Human alphaherpesvirus 2, G; how it was run: as §3
[14] = test system: Vesicular stomatitis virus; assay: Antiviral activity against in Vesicular stomatitis virus in human E6SM cells assessed as reduction of virus-induced cytopathogenicity; assay type: functional; how it was run: as §3
[15] = test system: Vesicular stomatitis virus; assay: Antiviral activity against in Vesicular stomatitis virus in human HEL cells assessed as reduction of virus-induced cytopathogenicity; assay type: functional; how it was run: as §3
[16] = test system: Human alphaherpesvirus 1; assay: Antiviral activity against thymidine kinase deficient and acyclovir resistant HSV1 KOS in human E6SM cells assessed as reduction of virus-induced cytopathogenicity; assay type: functional; details: Human alphaherpesvirus 1, KOS; how it was run: as §3
[17] = test system: Human alphaherpesvirus 1; assay: Antiviral activity against thymidine kinase deficient and acyclovir resistant HSV1 KOS in human HEL cells assessed as reduction of virus-induced cytopathogenicity; assay type: functional; details: Human alphaherpesvirus 1, KOS; how it was run: as §3
[18] = test system: Vero; assay: Cytotoxicity against african green monkey Vero cells; assay type: cell-based; details: chlorocebus sabaeus; how it was run: as §2
[19] = test system: Coxsackievirus B4; assay: Antiviral activity against Coxsackie virus B4 in african green monkey Vero cells assessed as reduction of virus-induced cytopathogenicity; assay type: functional; details: Enterovirus B; how it was run: as §3
[20] = test system: Punta Toro virus; assay: Antiviral activity against Punta Toro virus in african green monkey Vero cells assessed as reduction of virus-induced cytopathogenicity; assay type: functional; how it was run: as §3
[21] = test system: Human betaherpesvirus 5; assay: Antiviral activity against human cytomegalovirus AD169 infected HEL cells assessed as reduction in virus plaque formation; assay type: functional, organism-based; details: Human betaherpesvirus 5, AD169, HEL
[22] = test system: Human betaherpesvirus 5; assay: Antiviral activity against human cytomegalovirus Davis infected HEL cells assessed as reduction in virus plaque formation; assay type: functional, organism-based; details: Human betaherpesvirus 5, Davis
[23] = test system: Human alphaherpesvirus 3; assay: Antiviral activity against TK+ VZV OKA infected HEL cells assessed as reduction in virus plaque formation; assay type: functional, organism-based; details: Human alphaherpesvirus 3, OKA
[24] = test system: Human alphaherpesvirus 3; assay: Antiviral activity against TK- VZV 07/1 infected HEL cells assessed as reduction in virus plaque formation; assay type: functional, organism-based; details: Human alphaherpesvirus 3, 07/1, HEL
[25] = test system: Mycobacterium tuberculosis; assay: Antitubercular activity against Mycobacterium tuberculosis H37Rv at 6.25 ug/ml by MABA assay; assay type: functional
[26] = test system: Human respirovirus 3; assay: Antiviral activity against Parainfluenza 3 virus in african green monkey Vero cells assessed as reduction of virus-induced cytopathogenicity; assay type: functional; how it was run: as §3
[27] = test system: Mammalian orthoreovirus 1; assay: Antiviral activity against Reo virus 1 in african green monkey Vero cells assessed as reduction of virus-induced cytopathogenicity; assay type: functional; how it was run: as §3
[28] = test system: Sindbis virus; assay: Antiviral activity against Sindbis virus in african green monkey Vero cells assessed as reduction of virus-induced cytopathogenicity; assay type: functional; how it was run: as §3
[29] = Cytotoxicity against human HEL cells assessed as reduction of cell growth; assay type: cell-based
How it was run: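 HEL cells; CC50 = compound concentration reducing cell growth by 50%.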

SMILES | Activity [1] [%] | IC50 [1] [µg/mL] | Activity [2] [%] | IC50 [2] [µg/mL] | CC50 [3] [µg/mL] | MCC [4] [µg/mL] | MIC [5] [µg/mL] | MIC [6] [µg/mL] | MIC [7] [µg/mL] | MCC [8] [µg/mL] | MCC [9] [µg/mL] | MIC [10] [µg/mL] | MIC [11] [µg/mL] | MIC [12] [µg/mL] | MIC [13] [µg/mL] | MIC [14] [µg/mL] | MIC [15] [µg/mL] | MIC [16] [µg/mL] | MIC [17] [µg/mL] | Activity [18] | further results
C=CCn1c(COc2ccc(NC(=S)Nc3ccccc3)cc2)n[nH]c1=S | 19 | > 20.2 | 22.5 | > 20.3 | 23.2 (≈ 58.4 µM) | 80 | > 16 | > 16 | > 16 | 400 | 400 | > 80 | > 80 | > 80 | > 80 | 80 (≈ 201 µM) | 80 (≈ 201 µM) | > 80 | > 80 | 80 µg/mL | MIC [19]: 16 µg/mL (≈ 40.2 µM); MIC [20]: > 16 µg/mL; EC50 [21]: 45 µg/mL (≈ 113 µM); EC50 [22]: 45 µg/mL (≈ 113 µM); EC50 [23]: 9.9 µg/mL (≈ 24.9 µM); EC50 [24]: 26.8 µg/mL (≈ 67.4 µM); inhibition at 6.25 µg/mL [25]: 79%; MIC [26]: > 16 µg/mL; MIC [27]: > 16 µg/mL; MIC [28]: > 16 µg/mL; CC50 [29]: 42 µg/mL (≈ 106 µM)
CCn1c(COc2ccc(N)cc2)n[nH]c1=S | 6 | > 125 | 8 | > 125 | > 125 | ≥ 400 | > 400 | > 400 | > 400 | > 400 | > 400 | > 400 | > 400 | 240 (≈ 959 µM) | 240 (≈ 959 µM) | > 400 | > 400 | 240 (≈ 959 µM) | 240 (≈ 959 µM) | 80 µg/mL | MIC [19]: > 16 µg/mL; MIC [20]: > 16 µg/mL; EC50 [21]: > 100 µg/mL; EC50 [22]: > 100 µg/mL; EC50 [23]: > 100 µg/mL; EC50 [24]: > 100 µg/mL; Activity [25]: inactive; MIC [26]: > 16 µg/mL; MIC [27]: > 16 µg/mL; MIC [28]: > 16 µg/mL; CC50 [29]: > 50 µg/mL
CCn1c(COc2ccc(NC(=S)Nc3ccccc3)cc2)n[nH]c1=S | 26.5 | > 27.2 | 25.5 | > 31.4 | 31.9 (≈ 82.8 µM) | 400 | 80 (≈ 208 µM) | > 80 | > 80 | 400 | 400 | > 80 | > 80 | > 80 | > 80 | > 80 | > 80 | > 80 | > 80 | >= 80 ug ml-1 | MIC [19]: 48 µg/mL (≈ 125 µM); MIC [20]: > 80 µg/mL; EC50 [21]: 41 µg/mL (≈ 106 µM); EC50 [22]: 37 µg/mL (≈ 96 µM); EC50 [23]: 29 µg/mL (≈ 75.2 µM); EC50 [24]: 34 µg/mL (≈ 88.2 µM); inhibition at 6.25 µg/mL [25]: 76%; MIC [26]: > 80 µg/mL; MIC [27]: > 80 µg/mL; MIC [28]: > 80 µg/mL; CC50 [29]: > 50 µg/mL
C=CCn1c(COc2ccc(N)cc2)n[nH]c1=S | 3.5 | > 125 | 9 | > 125 | > 125 | > 400 | > 400 | > 400 | > 400 | > 400 | > 400 | > 400 | > 400 | 240 (≈ 915 µM) | 240 (≈ 915 µM) | > 400 | > 400 | > 400 | > 400 | 400 µg/mL | MIC [19]: > 80 µg/mL; MIC [20]: > 80 µg/mL; EC50 [21]: > 100 µg/mL; EC50 [22]: > 100 µg/mL; EC50 [23]: > 100 µg/mL; EC50 [24]: > 100 µg/mL; Activity [25]: inactive; MIC [26]: > 80 µg/mL; MIC [27]: > 80 µg/mL; MIC [28]: > 80 µg/mL; CC50 [29]: > 50 µg/mL
